{"source": "paper PMC9860122", "about": "(The Journal of Biological Chemistry, 2022)", "key": {"NmeIPMSR32Q [1]": {"target": "T1, NmeIPMSR32Q (Neisseria meningitidis serogroup B, UniProt Q9JZG1, R32Q)", "T1 sequence (Q9JZG1 1-517 R32Q)": "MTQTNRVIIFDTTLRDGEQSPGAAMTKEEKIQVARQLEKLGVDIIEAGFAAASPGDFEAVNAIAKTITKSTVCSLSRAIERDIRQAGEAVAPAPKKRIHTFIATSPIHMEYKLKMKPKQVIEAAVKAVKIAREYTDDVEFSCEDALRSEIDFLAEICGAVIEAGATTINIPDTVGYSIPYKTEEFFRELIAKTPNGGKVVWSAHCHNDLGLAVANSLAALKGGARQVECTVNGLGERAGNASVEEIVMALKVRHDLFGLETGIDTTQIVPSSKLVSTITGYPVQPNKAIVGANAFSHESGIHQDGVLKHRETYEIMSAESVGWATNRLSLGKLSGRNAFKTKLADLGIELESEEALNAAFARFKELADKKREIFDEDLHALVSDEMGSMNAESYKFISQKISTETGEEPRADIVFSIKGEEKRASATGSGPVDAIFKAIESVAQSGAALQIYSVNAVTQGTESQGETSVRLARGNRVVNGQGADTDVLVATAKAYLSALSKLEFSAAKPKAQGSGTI", "assay": "DTP-coupled kinetic assay", "type": "biochemical", "conditions": "homodimer R32Q, apparent Km", "how_it_was_run": "(§1)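 E. coli BL21(DE3)-expressed enzyme, TEV-cleaved and SEC-purified; variant homodimers taken as the StrepTrap flow-through. CoA release monitored with DTP at 324 nm (ε = 1.98 × 10⁴ l × M⁻¹ cm⁻¹), 25 °C. Mix: 100 μM DTP, 20 mM KCl, 20 mM MgCl₂, 3.0 × 10⁻² μM enzyme, 50 mM HEPES pH 7.5, started with α-KIV. One substrate held at 300 μM, the other varied.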"}, "NmeIPMSR470Q [2]": {"target": "T2, NmeIPMSR470Q (Neisseria meningitidis serogroup B, UniProt Q9JZG1, R470Q)", "T2 sequence (Q9JZG1 1-517 R470Q)": "T1 sequence (Q9JZG1 1-517 R32Q) with Q32R, R470Q", "assay": "DTP-coupled kinetic assay", "type": "biochemical", "conditions": "homodimer R470Q, apparent Km", "how_it_was_run": "as §1"}, "NmeIPMS [3]": {"target": "T3, NmeIPMS (Neisseria meningitidis serogroup B, UniProt Q9JZG1)", "T3 sequence (Q9JZG1 1-517)": "T1 sequence (Q9JZG1 1-517 R32Q) with Q32R", "assay": "DTP-coupled kinetic assay", "type": "biochemical", "conditions": "read-out: Km^KIV; WT NmeIPMS; apparent Km; AcCoA fixed at 300 μM; 25 °C, pH 7.5", "how_it_was_run": "as §1"}, "NmeIPMSR32Q [4]": {"target": "T1, NmeIPMSR32Q", "assay": "Leu inhibition assay", "type": "biochemical"}, "NmeIPMSR470Q [5]": {"target": "T2, NmeIPMSR470Q", "assay": "Leu inhibition assay", "type": "biochemical"}, "NmeIPMS [6]": {"target": "T3, NmeIPMS", "assay": "waterLOGSY NMR Leu binding assay", "how_it_was_run": "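Leu titrated at 0, 50, 150, 250, 500 and 750 μM in 10 mM HEPES pH 8.0, 3 mM MgCl₂, 3 mM KCl, 10% D₂O. Each sample recorded first without enzyme, then with 10 μM untagged enzyme. ¹H spectra at 600 MHz, 25 °C, without a water flipback pulse. KD fitted from the isotherm of corrected waterLOGSY intensity change against ligand concentration.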"}, "NmeIPMSR32Q^hetero": {"target": "T4, NmeIPMSR32Q^hetero (Neisseria meningitidis serogroup B, UniProt Q9JZG1, R32Q)", "T4 sequence (Q9JZG1 1-517 R32Q)": "T1 sequence (Q9JZG1 1-517 R32Q)", "T4 sequence (Q9JZG1 1-517)": "T1 sequence (Q9JZG1 1-517 R32Q) with Q32R", "assay": "waterLOGSY NMR Leu binding assay"}, "NmeIPMSR32Q [7]": {"target": "T1, NmeIPMSR32Q", "assay": "waterLOGSY NMR Leu binding assay"}, "NmeIPMSR470Q^hetero": {"target": "T5, NmeIPMSR470Q^hetero (Neisseria meningitidis serogroup B, UniProt Q9JZG1, R470Q)", "T5 sequence (Q9JZG1 1-517 R470Q)": "T1 sequence (Q9JZG1 1-517 R32Q) with Q32R, R470Q", "T5 sequence (Q9JZG1 1-517)": "T1 sequence (Q9JZG1 1-517 R32Q) with Q32R", "assay": "waterLOGSY NMR Leu binding assay"}, "NmeIPMSR470Q [8]": {"target": "T2, NmeIPMSR470Q", "assay": "waterLOGSY NMR Leu binding assay"}, "[9]": {"conditions": "read-out: Km^AcCoA, α-KIV fixed at 300 μM"}, "[10]": {"conditions": "read-out: Km^KIV, AcCoA fixed at 300 μM"}}, "note": "Positions count from the first letter of the chain named. Read-outs that look alike come from different tables or passages of the source.", "data": [{"smiles": "CC(=O)SCCNC(=O)CCNC(=O)[C@H](O)C(C)(C)COP(=O)(O)OP(=O)(O)OC[C@H]1O[C@@H](n2cnc3c(N)ncnc32)[C@H](O)[C@@H]1OP(=O)(O)O", "note": "[AcCoA, acetyl-coenzyme A]", "values": [{"measurement": "Km", "setting": "NmeIPMSR32Q [1]; [9]", "result": "40 ± 5", "unit": "µM"}, {"measurement": "Km", "setting": "NmeIPMSR470Q [2]; [9]", "result": "48 ± 3", "unit": "µM"}]}, {"smiles": "CC(C)C(=O)C(=O)O", "note": "[KIV, α-ketoisovalerate]", "values": [{"measurement": "Km", "setting": "NmeIPMS [3]", "result": "37 ± 5", "unit": "µM"}, {"measurement": "Km", "setting": "NmeIPMSR32Q [1]; [10]", "result": "47 ± 3", "unit": "µM"}, {"measurement": "Km", "setting": "NmeIPMSR470Q [2]; [10]", "result": "53 ± 6", "unit": "µM"}]}, {"smiles": "CC(C)C[C@H](N)C(=O)O", "note": "[Leu, leucine]", "values": [{"measurement": "Ki", "setting": "NmeIPMSR32Q [4]", "result": "> 100", "unit": "µM"}, {"measurement": "Ki", "setting": "NmeIPMSR470Q [5]", "result": "> 100", "unit": "µM"}, {"measurement": "Kd", "setting": "NmeIPMS [6]", "result": "376 ± 48", "unit": "µM"}, {"measurement": "Kd", "setting": "NmeIPMSR32Q^hetero", "result": "324 ± 65", "unit": "µM"}, {"measurement": "Kd", "setting": "NmeIPMSR32Q [7]", "result": "352 ± 37", "unit": "µM"}, {"measurement": "Kd", "setting": "NmeIPMSR470Q^hetero", "result": "370 ± 55", "unit": "µM"}, {"measurement": "Kd", "setting": "NmeIPMSR470Q [8]", "result": "386 ± 72", "unit": "µM"}]}]}
